Experimental data: ChEMBL document CHEMBL1154674, “Synthesis and evaluation of three 18F-labeled aminophenylbenzothiazoles as amyloid imaging agents” (J Med Chem, 2009)
Blank lines part the entries; values can stand above or below the compound they belong to.

Assays:
Type in all cases: ADME, organism-based, Macaca mulatta
[1] = Drug level in normal rhesus monkey pons assessed as standard uptake value at 81.2 MBq, iv after 4.5 mins by microPET; conditions: in vivo, 0.075 h
[2] = Drug level in normal rhesus monkey white matter assessed as standard uptake value at 81.2 MBq, iv after 75 mins by microPET; conditions: in vivo, 1.25 h
[3] = Drug level in normal rhesus monkey cerebellum assessed as standard uptake value at 81.2 MBq, iv after 175 mins by microPET; conditions: in vivo
Method in brief: (§1)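 One normal rhesus monkey, each tracer given iv via the vena saphena (81.2, 96.3 or 109.4 MBq), with 1 day between tracer injections. Dynamic brain μPET over 180 min used frames of 5 × 60 s, 5 × 120 s, 9 × 300 s and 12 × 600 s. Images were reconstructed by filtered back projection with a RAMP filter. Regional time-activity curves were expressed as SUV.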

[4] = Drug level in normal rhesus monkey parietal cortex assessed as standard uptake value at 81.2 MBq, iv after 37.5 mins by microPET; conditions: in vivo, 0.625 h
[5] = Drug level in normal rhesus monkey white matter assessed as standard uptake value at 96.3 MBq, iv after 165 mins by microPET; conditions: in vivo, 2.75 h
[6] = Drug level in normal rhesus monkey frontal cortex assessed as standard uptake value at 96.3 MBq, iv after 14 mins by microPET; conditions: in vivo
[7] = Drug level in normal rhesus monkey parietal cortex assessed as standard uptake value at 96.3 MBq, iv after 155 mins by microPET; conditions: in vivo
[8] = Drug level in normal rhesus monkey white matter assessed as standard uptake value at 96.3 MBq, iv after 57.5 mins by microPET; conditions: in vivo
[9] = Drug level in normal rhesus monkey parietal cortex assessed as standard uptake value at 96.3 MBq, iv after 27.5 mins by microPET; conditions: in vivo
[10] = Drug level in normal rhesus monkey frontal cortex assessed as standard uptake value at 96.3 MBq, iv after 12 mins by microPET; conditions: in vivo, 0.2 h
[11] = Drug level in normal rhesus monkey parietal cortex assessed as standard uptake value at 96.3 MBq, iv after 1.5 mins by microPET; conditions: in vivo, 0.025 h
[12] = Drug level in normal rhesus monkey pons assessed as standard uptake value at 96.3 MBq, iv after 135 mins by microPET; conditions: in vivo, 2.25 h
[13] = Drug level in normal rhesus monkey thalamus assessed as standard uptake value at 96.3 MBq, iv after 4.5 mins by microPET; conditions: in vivo, 0.075 h
[14] = Drug level in normal rhesus monkey frontal cortex assessed as standard uptake value at 109.4 MBq, iv after 6.5 mins by microPET; conditions: in vivo
[15] = Drug level in normal rhesus monkey thalamus assessed as standard uptake value at 109.4 MBq, iv after 129 mins by microPET; conditions: in vivo, 2.15 h
[16] = Drug level in normal rhesus monkey pons assessed as standard uptake value at 109.4 MBq, iv after 87 mins by microPET; conditions: in vivo, 1.45 h
[17] = Drug level in normal rhesus monkey white matter assessed as standard uptake value at 109.4 MBq, iv after 117 mins by microPET; conditions: in vivo, 1.95 h
[18] = Drug level in normal rhesus monkey frontal cortex assessed as standard uptake value at 109.4 MBq, iv after 1.5 mins by microPET; conditions: in vivo, 0.025 h; method in brief: as §1
[19] = Drug level in normal rhesus monkey thalamus assessed as standard uptake value at 109.4 MBq, iv after 69 mins by microPET; conditions: in vivo, 1.15 h
[20] = Drug level in normal rhesus monkey white matter assessed as standard uptake value at 109.4 MBq, iv after 32.5 mins by microPET; conditions: in vivo
[21] = Drug level in normal rhesus monkey thalamus assessed as standard uptake value at 109.4 MBq, iv after 42.5 mins by microPET; conditions: in vivo
[22] = Drug level in normal rhesus monkey pons assessed as standard uptake value at 109.4 MBq, iv after 105 mins by microPET; conditions: in vivo, 1.75 h
[23] = Drug level in normal rhesus monkey cerebellum assessed as standard uptake value at 109.4 MBq, iv after 129 mins by microPET; conditions: in vivo, 2.15 h
[24] = Drug level in normal rhesus monkey white matter assessed as standard uptake value at 109.4 MBq, iv after 0.875 mins by microPET; conditions: in vivo, 52 s
[25] = Drug level in normal rhesus monkey thalamus assessed as standard uptake value at 109.4 MBq, iv after 22.5 mins by microPET; conditions: in vivo, 0.375 h
[26] = Drug level in normal rhesus monkey cerebellum assessed as standard uptake value at 152.9 MBq, iv after 0.5 mins by microPET; conditions: in vivo
Method in brief: (§2)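 One normal rhesus monkey received each tracer via the vena saphena, with 1 day between injections. Dynamic μPET ran 180 min for 18F tracers (5×60 s, 5×120 s, 9×300 s, 12×600 s) and 90 min for the 11C tracer (5×60 s, 5×120 s, 9×300 s, 3×600 s). Filtered back-projection reconstruction (RAMP filter) was used. Time-activity curves were drawn to give regional SUV.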

[27] = Drug level in normal rhesus monkey white matter assessed as standard uptake value at 152.9 MBq, iv after 85 mins by microPET; conditions: in vivo
[28] = Drug level in normal rhesus monkey pons assessed as standard uptake value at 152.9 MBq, iv after 42.5 mins by microPET; conditions: in vivo
[29] = Drug level in normal rhesus monkey cerebellum assessed as standard uptake value at 152.9 MBq, iv after 37.5 mins by microPET; conditions: in vivo, 0.625 h; method in brief: as §2
[30] = Drug level in normal rhesus monkey frontal cortex assessed as standard uptake value at 152.9 MBq, iv after 85 mins by microPET; conditions: in vivo
Method in brief: (§3)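 Single normal rhesus monkey; tracer given iv via the vena saphena, 1 day apart from the other tracer injections. Dynamic μPET ran 90 min (5×60 s, 5×120 s, 9×300 s, 3×600 s). Images were reconstructed by filtered back projection with a RAMP filter. Regional time-activity curves were expressed as SUV.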

[31] = Drug level in normal rhesus monkey frontal cortex assessed as standard uptake value at 152.9 MBq, iv after 2.5 mins by microPET; conditions: in vivo; method in brief: as §3
[32] = Drug level in normal rhesus monkey frontal cortex assessed as standard uptake value at 152.9 MBq, iv after 27.5 mins by microPET; conditions: in vivo; method in brief: as §3
[33] = Drug level in normal rhesus monkey parietal cortex assessed as standard uptake value at 152.9 MBq, iv after 2.5 mins by microPET; conditions: in vivo
[34] = Drug level in normal rhesus monkey cerebellum assessed as standard uptake value at 152.9 MBq, iv after 27.5 mins by microPET; conditions: in vivo; method in brief: as §3
[35] = Drug level in normal rhesus monkey white matter assessed as standard uptake value at 152.9 MBq, iv after 47.5 mins by microPET; conditions: in vivo
[36] = Drug level in normal rhesus monkey frontal cortex assessed as standard uptake value at 152.9 MBq, iv after 14 mins by microPET; conditions: in vivo; method in brief: as §3
[37] = Drug level in normal rhesus monkey pons assessed as standard uptake value at 152.9 MBq, iv after 3.5 mins by microPET; conditions: in vivo

- SUV [1]: 5.172
- SUV [2]: 3.823
- SUV [3]: 1.384
- SUV [4]: 3.965
SMILES: CNc1ccc2nc(-c3ccc([18F])cc3)sc2c1

- SUV [5]: 1.55
- SUV [6]: 2.19
- SUV [7]: 1.23
- SUV [8]: 1.37
- SUV [9]: 1.99
- SUV [10]: 1.99
- SUV [11]: 1.7
- SUV [12]: 1.92
- SUV [13]: 1.93
SMILES: CN(C)c1ccc2nc(-c3ccc([18F])cc3)sc2c1

- SUV [14]: 5.35
- SUV [15]: 4.43
- SUV [16]: 4.84
- SUV [17]: 3.71
- SUV [18]: 3.35
- SUV [19]: 5.32
- SUV [20]: 3.36
- SUV [21]: 5.55
- SUV [22]: 4.79
- SUV [23]: 2.36
- SUV [24]: 1.16
- SUV [25]: 5.55
SMILES: Nc1ccc2nc(-c3ccc([18F])cc3)sc2c1

- SUV [26]: 0.053
- SUV [27]: 0.878
- SUV [28]: 1.179
- SUV [29]: 0.996
- SUV [30]: 0.625
- SUV [31]: 1.133
- SUV [32]: 1.215
- SUV [33]: 1.106
- SUV [34]: 1.258
- SUV [35]: 0.943
- SUV [36]: 1.904
- SUV [37]: 1.502
SMILES: [11CH3]Nc1ccc(-c2nc3ccc(O)cc3s2)cc1 [PITTSBURGH COMPOUND B]
